Key:
B2 bradykinin receptor [1] = biological target: T1, B2 bradykinin receptor (Homo sapiens, UniProt P30411); test: Inhibition of [3H]BK (1.0 nM) binding to the human bradykinin receptor B2, expressed in CHO cells; assay type: cell-based
T1 sequence (P30411 whole entry): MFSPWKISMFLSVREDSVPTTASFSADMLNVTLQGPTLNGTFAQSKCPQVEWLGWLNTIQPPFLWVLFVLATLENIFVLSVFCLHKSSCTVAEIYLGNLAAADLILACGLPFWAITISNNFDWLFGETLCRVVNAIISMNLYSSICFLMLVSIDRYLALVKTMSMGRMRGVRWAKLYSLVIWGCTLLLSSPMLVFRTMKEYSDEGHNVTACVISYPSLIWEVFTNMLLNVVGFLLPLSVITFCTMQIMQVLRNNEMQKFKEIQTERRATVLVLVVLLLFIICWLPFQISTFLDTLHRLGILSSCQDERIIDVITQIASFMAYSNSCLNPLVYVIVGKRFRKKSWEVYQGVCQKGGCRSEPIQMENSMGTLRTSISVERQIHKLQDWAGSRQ
Outline: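 Whole CHO (dhfr-) cells stably expressing human B2, seeded 3.0 × 10^4 cells/well and cultured 1 day. Incubated with 1.0 nM [3H]BK plus test compound for 2 h at 4 °C in pH 7.2 HEPES/N-methyl-D-glucamine buffer with bacitracin, enalaprilat and 0.1% BSA. Cells lysed in SDS/NaOH for scintillation counting. Nonspecific binding with 1 μM BK; three experiments.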

[2] = biological target: T2, B2 bradykinin receptor (Homo sapiens) (UniProt P30411); test: (§1) Relative induced inositol phosphate formation in CHO cells expressing the human B2 receptor compared to bradykinin (10 nM); assay type: functional, cell-based
T2 sequence (whole entry): T1 sequence (P30411 whole entry)
Outline: (§2)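 Human B2-expressing CHO cells labeled with [3H]inositol (1 μCi/mL) for 24 h, preincubated with 10 mM LiCl, then exposed to compound for 30 min at 37 °C. Stopped with 5% TCA; IP1–IP3 separated by anion-exchange chromatography and counted. Basal radioactivity subtracted; response expressed relative to 10 nM BK.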

[3] = biological target: T2, B2 bradykinin receptor (Homo sapiens); test: as §1; assay type: functional, cell-based; outline: as §2; remark: listed apart in the source
[4] = biological target: T2, B2 bradykinin receptor (Homo sapiens); test: Relative agonistic activity (10 uM) induced inositol phosphate formation in CHO cells expressing the human B2 receptor compared to bradykinin (10 nM); assay type: functional, cell-based; outline: as §2
B2 bradykinin receptor [5] = biological target: T3, B2 bradykinin receptor (Cavia porcellus, UniProt O70526); test: Concentration required to inhibit specific binding of [3H]-BK(0.06 nM) to the bradykinin receptor B2
T3 sequence (O70526 whole entry): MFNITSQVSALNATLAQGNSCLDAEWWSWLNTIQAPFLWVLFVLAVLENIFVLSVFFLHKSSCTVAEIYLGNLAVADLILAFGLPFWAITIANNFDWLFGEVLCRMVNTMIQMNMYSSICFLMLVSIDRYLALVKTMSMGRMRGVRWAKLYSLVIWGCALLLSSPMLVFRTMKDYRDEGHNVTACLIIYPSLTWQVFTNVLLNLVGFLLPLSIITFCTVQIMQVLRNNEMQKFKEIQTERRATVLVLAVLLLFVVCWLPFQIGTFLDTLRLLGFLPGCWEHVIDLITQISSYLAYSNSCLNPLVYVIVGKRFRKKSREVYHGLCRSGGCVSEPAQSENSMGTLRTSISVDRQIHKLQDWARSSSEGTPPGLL
Outline: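 Guinea pig (male Hartley) ileum membranes in pH 6.8 TES buffer with phenanthroline, bacitracin, DTT, captopril and 0.1% BSA; 0.2 mg protein/mL incubated with 0.06 nM [3H]BK and varying test concentrations, 60 min at room temperature; filtration on glass fiber filters, scintillation counting. Nonspecific binding with 1 μM unlabeled BK. IC50 averaged over at least three determinations.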

WI-38 [6] = test: Relative agonistic activity (10 uM) induced PGE-2 production in human fibroblast WI-38 cells compared to bradykinin (100 nM); assay type: functional
Outline: (§3)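 WI-38 human fibroblasts seeded 1 × 10^5 cells/well in E-MEM with 1% FBS, cultured 24 h. Medium replaced with Hanks-BSA buffer, then test compound for 30 min at 37 °C. Supernatant PGE2 measured by EIA, with control (no compound) subtracted. Result expressed relative to 100 nM BK.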

WI-38 [7] = test: Relative agonistic activity (1 uM) induced PGE-2 production in human fibroblast WI-38 cells compared to bradykinin (100 nM); assay type: functional; outline: as §3
B2 bradykinin receptor [8] = biological target: T3, B2 bradykinin receptor; test: Concentration required to inhibit specific binding of [3H]-BK(0.06 nM) to the B2 receptor in guinea pig ileum membrane;; assay type: tissue-based
Outline: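 Male Hartley guinea pig ileum membranes (homogenised, 1000g debris spin, 10000g pellet) at 0.2 mg protein/mL in pH 6.8 TES buffer with 1,10-phenanthroline, bacitracin, DTT, captopril, 0.1% BSA; incubated with 0.06 nM [3H]BK and varying compound concentrations, 60 min room temperature; GF/B filtration, scintillation counting. Nonspecific binding with 1 μM unlabeled BK; three experiments; IC50 averaged from ≥3 determinations.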

| IC50 (B2 bradykinin receptor [1]) | Relative agonistic activity [2] | Relative agonistic activity [3] | Relative agonistic activity [4] | IC50 (B2 bradykinin receptor [5]) | IC50 (B2 bradykinin receptor [8]) | Structure (SMILES) | Relative agonistic activity (WI-38 [6]) | Relative agonistic activity (WI-38 [7]) |
| --- | --- | --- | --- | --- | --- | --- | --- | --- |
| 0.41 nM | 59.5% | 51.3% | 56.9% | 2.3 nM |  | CNC(=O)c1ccc(/C=C/C(=O)NCC(=O)N(C)c2ccc(Cl)c(COc3cccc4c(OCc5ccccn5)cc(C)nc34)c2Cl)cc1 | 140% | 81.2% |
| 1.2 nM | 57% | 43.4% |  | 1.2 nM |  | CC(=O)Nc1ccc(/C=C/C(=O)NCC(=O)N(C)c2ccc(Cl)c(COc3cccc4c(OCc5ccccn5)cc(C)nc34)c2Cl)cn1 |  |  |
| 0.56 nM | 26.9% | 42.3% |  |  | 6.1 nM | Cc1cc(OCc2ccccn2)c2cccc(OCc3c(Cl)ccc(N(C)C(=O)CNC(=O)/C=C/c4ccc(NC(=O)c5ccncc5)cc4)c3Cl)c2n1 |  |  |
| 2.4 nM | 40.3% | 39.8% |  |  |  | Cc1cc(OCc2ccccn2)c2cccc(OCc3c(Cl)ccc(N(C)C(=O)CNC(=O)/C=C/c4ccc(NC(=O)Cc5ccncc5)nc4)c3Cl)c2n1 |  |  |
| 0.4 nM | 47.4% | 36.7% |  |  |  | Cc1cc(OCc2ccccn2)c2cccc(OCc3c(Cl)ccc(N(C)C(=O)CNC(=O)/C=C/c4ccc(C(=O)Nc5ccncc5)cc4)c3Cl)c2n1 |  |  |
| 1.4 nM | 57.6% | 50.5% |  |  |  | CNC(=O)c1ccc(/C=C/C(=O)NCC(=O)N(C)c2ccc(Cl)c(COc3cccc4c(OCc5ccccn5)cc(C)nc34)c2Cl)cn1 |  |  |
| 1.4 nM | 34.3% | 22.3% |  |  |  | Cc1cc(OCc2ccccn2)c2cccc(OCc3c(Cl)ccc(N(C)C(=O)CNC(=O)/C=C/c4ccc(C(=O)N(C)C)cc4)c3Cl)c2n1 |  |  |

Continued, compound first:

| Structure (SMILES) | IC50 (B2 bradykinin receptor [1]) | Relative agonistic activity [2] | Relative agonistic activity [3] | Relative agonistic activity [4] | IC50 (B2 bradykinin receptor [5]) | IC50 (B2 bradykinin receptor [8]) | Relative agonistic activity (WI-38 [6]) | Relative agonistic activity (WI-38 [7]) |
| --- | --- | --- | --- | --- | --- | --- | --- | --- |
| CNC(=O)c1ccc(/C=C/C(=O)NCC(=O)N(C)c2ccc(Cl)c(COc3cccc4c(OCc5ccccn5)cc(C)nc34)c2Cl)cc1OC | 0.69 nM | 73.9% | 54.9% |  |  |  |  |  |
| COc1nc2c(OCc3c(Cl)ccc(N(C)C(=O)CNC(=O)/C=C/c4ccc(NC(C)=O)nc4)c3Cl)cccc2n1Cc1ccccn1 | 0.68 nM |  |  |  |  |  | 89.5% | 114% |
| CNC(=O)c1ccc(/C=C/C(=O)NCC(=O)N(C)c2ccc(Cl)c(COc3cccc4c(OCC(=O)O)cc(C)nc34)c2Cl)cc1 | > 1000 nM |  |  |  | 50 nM |  |  |  |
| CNC(=O)c1ccc(/C=C/C(=O)NCC(=O)N(C)c2ccc(Cl)c(COc3cccc4c(OCC(=O)N(C)C)cc(C)nc34)c2Cl)cc1 | 3.7 nM | 30.8% |  | 24.4% | 30 nM |  |  |  |
| COc1nc2c(OCc3c(Cl)ccc(N(C)C(=O)CNC(=O)/C=C/c4ccc(NC(C)=O)nc4)c3Cl)cccc2n1C |  |  |  |  |  |  | 24.2% | 4.2% |
| CNC(=O)c1ccc(/C=C/C(=O)NCC(=O)N(C)c2ccc(Cl)c(COc3cccc4c(OC(C)C)cc(C)nc34)c2Cl)cc1 | 13 nM |  |  |  | 1.2 nM |  |  |  |
| CCCOc1cc(C)nc2c(OCc3c(Cl)ccc(N(C)C(=O)CNC(=O)/C=C/c4ccc(C(=O)NC)cc4)c3Cl)cccc12 | 77 nM |  |  |  | 1.2 nM |  |  |  |
| CNC(=O)c1ccc(/C=C/C(=O)NCC(=O)N(C)c2ccc(Cl)c(COc3cccc4c(OC)cc(C)nc34)c2Cl)cc1 | 8.1 nM |  |  |  | 0.23 nM |  |  |  |
| Cc1cc(OCc2ccccn2)c2cccc(OCc3c(Cl)ccc(N(C)C(=O)CNC(=O)/C=C/c4ccc(N5CCCC5=O)cc4)c3Cl)c2n1 | 0.83 nM | 67.4% | 42.9% |  |  |  |  |  |
| COc1nc2c(OCc3c(Cl)ccc(N(C)C(=O)CNC(=O)/C=C/c4ccc(NC(C)=O)nc4)c3Cl)cccc2n1Cc1ccccc1 | 2.5 nM |  |  |  | 26 nM |  | 73.9% | 84.5% |
| COCCn1c(OC)nc2c(OCc3c(Cl)ccc(N(C)C(=O)CNC(=O)/C=C/c4ccc(NC(C)=O)nc4)c3Cl)cccc21 | 3.5 nM |  |  |  | 4.6 nM |  | 54.8% | 38.3% |
| CCOc1cc(C)nc2c(OCc3c(Cl)ccc(N(C)C(=O)CNC(=O)/C=C/c4ccc(C(=O)NC)cc4)c3Cl)cccc12 | 34 nM |  |  |  | 0.19 nM |  |  |  |
| CNC(=O)c1ccc(/C=C/C(=O)NCC(=O)N(C)c2ccc(Cl)c(COc3cccc4c(OC5CCCC5)cc(C)nc34)c2Cl)cc1 | 61 nM |  |  |  | 25 nM |  |  |  |
| CCOC(=O)COc1cc(C)nc2c(OCc3c(Cl)ccc(N(C)C(=O)CNC(=O)/C=C/c4ccc(C(=O)NC)cc4)c3Cl)cccc12 | 2.6 nM | 53.7% |  | 66.4% | 20 nM |  |  |  |
| CCOC(=O)Cn1c(OC)nc2c(OCc3c(Cl)ccc(N(C)C(=O)CNC(=O)/C=C/c4ccc(NC(C)=O)nc4)c3Cl)cccc21 | 0.91 nM |  |  |  | 4.2 nM |  | 121% |  |

Reference: ChEMBL document CHEMBL1148461, “Discovery of the first non-peptide full agonists for the human bradykinin B(2) receptor incorporating 4-(2-picolyloxy)quinoline and 1-(2-picolyl)benzimidazole frameworks” (J Med Chem, 2004)
